ChEMBL document CHEMBL3627653, “Synthesis and biological evaluation of spiro[cyclopropane-1,3'-indolin]-2'-ones as potential anticancer agents” (Bioorg Med Chem Lett, 2015)
Activity calls are given as the source filed them. No cut-off for these calls is given here.

Columns and labels:
[1] = test system: DU-145; experiment: Reduction in mitochondrial membrane potential in human DU145 cells assessed as cell level at Q1-upper right quadrant at 3 uM incubated for 48 hrs by JC1 dye staining based flow cytometry (reference value: 95.1%); assay type: functional; set-up: scale not given: the % may be the effect or the level left
Method in brief: (§1)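 After 48 h exposure at 1.5 or 3 μM, DU-145 cells were stained with JC-1 to track loss of mitochondrial membrane potential (ΔΨm) and read on a FACScan flow cytometer. Untreated control and nocodazole (1.5 μM) were run alongside.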

[2] = test system: DU-145; experiment: Reduction in mitochondrial membrane potential in human DU145 cells assessed as cell level at Q1-upper left quadrant at 1.5 uM incubated for 48 hrs by JC1 dye staining based flow cytometry (reference value: 1.6%); assay type: functional; set-up: scale not given: the % may be the effect or the level left; method in brief: as §1
[3] = test system: DU-145; experiment: Induction of cell cycle arrest in human DU145 cells assessed as accumulation at S phase at 1.5 uM incubated for 48 hrs by propidium iodide staining based flow cytometry (reference value: 1.74%); assay type: functional
[4] = test system: DU-145; experiment: Induction of apoptosis in human DU145 cells assessed as late apoptotic cells level at 1.5 uM incubated for 48 hrs by Annexin V-FITC and propidium iodide staining based flow cytometry (reference value: 3.83%); assay type: functional
[5] = test system: DU-145; experiment: Reduction in mitochondrial membrane potential in human DU145 cells at 3 uM incubated for 48 hrs by JC1 dye staining based flow cytometry; assay type: functional, cell-based; method in brief: as §1
[6] = test system: DU-145; experiment: Induction of cell cycle arrest in human DU145 cells assessed as accumulation at G2/M phase at 3 uM incubated for 48 hrs by propidium iodide staining based flow cytometry (reference value: 6.51%); assay type: functional
[7] = test system: DU-145; experiment: Induction of apoptosis in human DU145 cells assessed as early apoptotic cells level at 3 uM incubated for 48 hrs by Annexin V-FITC and propidium iodide staining based flow cytometry (reference value: 4.73%); assay type: functional
[8] = test system: DU-145; experiment: Induction of apoptosis in human DU145 cells assessed as late apoptotic cells level at 3 uM incubated for 48 hrs by Annexin V-FITC and propidium iodide staining based flow cytometry (reference value: 3.83%); assay type: functional
[9] = test system: DU-145; experiment: Induction of apoptosis in human DU145 cells assessed as viable cells level at 3 uM incubated for 48 hrs by Annexin V-FITC and propidium iodide staining based flow cytometry (reference value: 87.88%); assay type: functional
[10] = test system: DU-145; experiment: Induction of apoptosis in human DU145 cells assessed as increase in caspase-3 levels level at 1.5 and 3 uM incubated for 48 hrs by ELISA method; assay type: functional
Method in brief: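 Caspase-3 levels measured in DU-145 cells after 48 h treatment at 1.5 and 3 μM and expressed relative to untreated control. Data are mean ± SD of two experiments each run in triplicate; significance set at P < 0.005 versus control.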

[11] = test system: A549; experiment: Anticancer activity against human A549 cells assessed as reduction in cell viability incubated for 48 hrs by MTT assay; assay type: functional, cell-based; details: A549, 48 h
[12] = test system: DU-145; experiment: Reduction in mitochondrial membrane potential in human DU145 cells assessed as cell level at Q1-lower right quadrant at 3 uM incubated for 48 hrs by JC1 dye staining based flow cytometry (reference value: 3.1%); assay type: functional; set-up: scale not given: the % may be the effect or the level left; method in brief: as §1
[13] = test system: DU-145; experiment: Induction of cell cycle arrest in human DU145 cells assessed as accumulation at subG1 phase at 3 uM incubated for 48 hrs by propidium iodide staining based flow cytometry (reference value: 9.12%); assay type: functional
[14] = test system: DU-145; experiment: Induction of apoptosis in human DU145 cells assessed as necrotic cells level at 1.5 uM incubated for 48 hrs by Annexin V-FITC and propidium iodide staining based flow cytometry (reference value: 3.56%); assay type: functional
[15] = test system: DU-145; experiment: Induction of apoptosis in human DU145 cells assessed as early apoptotic cells level at 1.5 uM incubated for 48 hrs by Annexin V-FITC and propidium iodide staining based flow cytometry (reference value: 4.73%); assay type: functional
[16] = test system: DU-145; experiment: Induction of apoptosis in human DU145 cells assessed as viable cells level at 1.5 uM incubated for 48 hrs by Annexin V-FITC and propidium iodide staining based flow cytometry (reference value: 87.88%); assay type: functional
[17] = test system: DU-145; experiment: Induction of apoptosis in human DU145 cells assessed as necrotic cells level at 3 uM incubated for 48 hrs by Annexin V-FITC and propidium iodide staining based flow cytometry (reference value: 3.56%); assay type: functional
[18] = test system: HT-29; experiment: Anticancer activity against human HT-29 cells assessed as reduction in cell viability incubated for 48 hrs by MTT assay; assay type: functional, cell-based; details: HT-29, 48 h
[19] = test system: DU-145; experiment: Reduction in mitochondrial membrane potential in human DU145 cells assessed as cell level at Q1-upper left quadrant at 3 uM incubated for 48 hrs by JC1 dye staining based flow cytometry (reference value: 1.6%); assay type: functional; set-up: scale not given: the % may be the effect or the level left; method in brief: as §1
[20] = test system: DU-145; experiment: Induction of cell cycle arrest in human DU145 cells assessed as accumulation at G0/G1 phase at 1.5 uM incubated for 48 hrs by propidium iodide staining based flow cytometry (reference value: 79.81%); assay type: functional
[21] = test system: DU-145; experiment: Induction of cell cycle arrest in human DU145 cells assessed as accumulation at subG1 phase at 1.5 uM incubated for 48 hrs by propidium iodide staining based flow cytometry (reference value: 9.12%); assay type: functional
[22] = test system: DU-145; experiment: Reduction in mitochondrial membrane potential in human DU145 cells assessed as cell level at Q1-upper right quadrant at 1.5 uM incubated for 48 hrs by JC1 dye staining based flow cytometry (reference value: 95.1%); assay type: functional; set-up: scale not given: the % may be the effect or the level left; method in brief: as §1
[23] = test system: DU-145; experiment: Induction of cell cycle arrest in human DU145 cells assessed as accumulation at G0/G1 phase at 3 uM incubated for 48 hrs by propidium iodide staining based flow cytometry (reference value: 79.81%); assay type: functional
[24] = test system: DU-145; experiment: Reduction in mitochondrial membrane potential in human DU145 cells at 1.5 uM incubated for 48 hrs by JC1 dye staining based flow cytometry; assay type: functional, cell-based; method in brief: as §1
[25] = test system: DU-145; experiment: Anticancer activity against human DU145 cells assessed as reduction in cell viability incubated for 48 hrs by MTT assay; assay type: functional, cell-based; details: DU-145, 48 h
[26] = test system: DU-145; experiment: Induction of cell cycle arrest in human DU145 cells assessed as accumulation at S phase at 3 uM incubated for 48 hrs by propidium iodide staining based flow cytometry (reference value: 1.74%); assay type: functional
[27] = test system: HeLa; experiment: Anticancer activity against human HeLa cells assessed as reduction in cell viability incubated for 48 hrs by MTT assay; assay type: functional, cell-based
[28] = test system: MCF7; experiment: Anticancer activity against human MCF7 cells assessed as reduction in cell viability incubated for 48 hrs by MTT assay; assay type: functional, cell-based; details: MCF7, 48 h
[29] = test system: DU-145; experiment: Anticancer activity against human DU145 cells; assay type: functional, cell-based
[30] = test system: HEK293; experiment: Cytotoxic activity against human HEK293 cells assessed as reduction in cell viability incubated for 48 hrs by MTT assay; assay type: cell-based; details: HEK293, 48 h
[31] = test system: DU-145; experiment: Reduction in mitochondrial membrane potential in human DU145 cells assessed as cell level at Q1-lower right quadrant at 1.5 uM incubated for 48 hrs by JC1 dye staining based flow cytometry (reference value: 3.1%); assay type: functional; set-up: scale not given: the % may be the effect or the level left; method in brief: as §1
[32] = test system: DU-145; experiment: Reduction in mitochondrial membrane potential in human DU145 cells assessed as cell level at Q1-lower left quadrant at 3 uM incubated for 48 hrs by JC1 dye staining based flow cytometry (reference value: 0.1%); assay type: functional; set-up: scale not given: the % may be the effect or the level left; method in brief: as §1
[33] = test system: DU-145; experiment: Reduction in mitochondrial membrane potential in human DU145 cells assessed as cell level at Q1-lower left quadrant at 1.5 uM incubated for 48 hrs by JC1 dye staining based flow cytometry (reference value: 0.1%); assay type: functional; set-up: scale not given: the % may be the effect or the level left; method in brief: as §1
[34] = test system: DU-145; experiment: Induction of cell cycle arrest in human DU145 cells assessed as accumulation at G2/M phase at 1.5 uM incubated for 48 hrs by propidium iodide staining based flow cytometry (reference value: 6.51%); assay type: functional

SMILES: CCOC(=O)[C@H]1[C@H](C(=O)c2ccccc2)C12C(=O)Nc1ccccc12 (relative stereo)
- Activity [1]: 85.1%
- Activity [2]: 2.9%
- Activity [3]: 16.58%
- Activity [4]: 78.52%
- Activity [5]: Active
- Activity [6]: 8.93%
- Activity [7]: 22.15%
- Activity [8]: 10.12%
- Activity [9]: 17.66%
- fold change (FC) [10]: 2
- IC50 [11]: 5.12 µM
- Activity [12]: 11.1%
- Activity [13]: 84.93%
- Activity [14]: 0.62%
- Activity [15]: 56.01%
- Activity [16]: 4.19%
- Activity [17]: 10.74%
- IC50 [18]: 3.89 µM
- Activity [19]: 2.2%
- Activity [20]: 2.11%
- Activity [21]: 7.77%
- Activity [22]: 89.7%
- Activity [23]: 4.03%
- Activity [24]: Active
- IC50 [25]: 2.08 µM
- Activity [26]: 70.57%
- IC50 [27]: 7.5 µM
- IC50 [28]: 3.98 µM
- IC50 [29]: 2.08 µM
- IC50 [30]: 64.6 µM
- Activity [31]: 6.6%
- Activity [32]: 1.6%
- Activity [33]: 0.8%
- Activity [34]: 2.27%
